Bioassay records from PubChem.
CSC inhib = blocks cancer stem cells | cancer stem cell-like cells viability, luminescence | inhibition, % at 7.5 µM | 1.1% of 300,000 active | AID 2717; in the data active means inhibition above about 75%; inconclusive means no clear call, values can overlap the other calls; tested in HMLE shEcad cells
SKKanGAS inh = blocks kanamycin growth of S. pyogenes SKKanGAS strain; BacTiter-Glo, 6 h; inhibition, % at 7.5 µM; 1.3% of 300,000 active;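 active means mean replicate score, as percent of positive control median, at least 50; inconclusive means mean below 50 but one replicate at or above 50; inactive means mean and every replicate below 50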;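 further: strain carries kanamycin resistance gene driven by streptokinase promoter and grows in 40 µg/ml kanamycin; loss of luminescence reflects streptokinase promoter inhibition or plain growth inhibition; 0% = median of DMSO wells and 100% = positive control at its reference dose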
Calb FLC = C. albicans growth modulation with fluconazole | 0.57% of 300,000 active | growth inhibition, % (no concentration beside the values) | C. albicans CaCi-2 (fluconazole-resistant clinical isolate) + fluconazole, Alamar Blue growth, 48 h;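 active means growth inhibition above about 58% in most replicates, limit read from the data, passing the limit was not always enough; inconclusive means exactly half the replicates above a set limit; inactive means most replicates below a set limit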;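 further: all wells also contain fluconazole at 8 µg/ml as a sub-toxic cotreatment; 0% = median of DMSO wells and 100% = median of geldanamycin control wells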
T cruzi repl = T. cruzi replication inhibition. 1.4% of 300,000 active. T. cruzi beta-gal in NIH3T3, luminescence, 90 h. inhibition, % (no concentration beside the values). AID 1885;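 active means mean inhibition across valid replicates above about 55%, limit read from the data; inconclusive means mean below that limit but half or more replicates reach it; inactive means mean below it, under half of replicates reach it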;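 further: signal also drops with host cell toxicity which is not excluded here; 0% = plate median of DMSO wells and 100% = zero luminescence signal; higher percent means less beta-gal luminescence so fewer parasites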
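assay system = mouse NIH/3T3 fibroblasts infected with β-gal-expressing T. cruzi Tulahuen C4 | input = 5,000 NIH/3T3 host cells per well | buffer or medium = DMEM plus 2% FBS | timing = 3 h host attachment, then at least 90 h co-culture | measured by = GalScreen luminescence, 60 min | evaluation = luminescence reflecting intracellular parasite burden, expressed as percent inhibition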
Mdm2 MdmX PPI = inhibitors of human Mdm2/MdmX interaction; O15151+Q00987; SaOS-2 split-luciferase Mdm2/MdmX complementation, luminescence; inhibition, % at 8 µM; 3% of 330,000 active;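 active means inhibition of at least 50% at 8 µM in the primary screen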
Target sequence (O15151 whole entry, looked up): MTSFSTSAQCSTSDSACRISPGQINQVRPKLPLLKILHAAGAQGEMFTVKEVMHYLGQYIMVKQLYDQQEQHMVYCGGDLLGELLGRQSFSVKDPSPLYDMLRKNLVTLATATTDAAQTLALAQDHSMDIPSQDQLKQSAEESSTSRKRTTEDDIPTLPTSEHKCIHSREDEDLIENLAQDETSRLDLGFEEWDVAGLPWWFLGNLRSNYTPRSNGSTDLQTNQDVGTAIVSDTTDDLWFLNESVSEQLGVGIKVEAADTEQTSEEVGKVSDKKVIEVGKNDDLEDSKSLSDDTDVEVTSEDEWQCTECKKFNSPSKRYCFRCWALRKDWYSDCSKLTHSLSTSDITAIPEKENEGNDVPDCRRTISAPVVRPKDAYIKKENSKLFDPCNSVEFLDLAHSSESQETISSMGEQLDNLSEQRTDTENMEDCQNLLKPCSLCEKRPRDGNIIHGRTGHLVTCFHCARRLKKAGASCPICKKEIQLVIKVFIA
Target sequence (Q00987 whole entry, looked up): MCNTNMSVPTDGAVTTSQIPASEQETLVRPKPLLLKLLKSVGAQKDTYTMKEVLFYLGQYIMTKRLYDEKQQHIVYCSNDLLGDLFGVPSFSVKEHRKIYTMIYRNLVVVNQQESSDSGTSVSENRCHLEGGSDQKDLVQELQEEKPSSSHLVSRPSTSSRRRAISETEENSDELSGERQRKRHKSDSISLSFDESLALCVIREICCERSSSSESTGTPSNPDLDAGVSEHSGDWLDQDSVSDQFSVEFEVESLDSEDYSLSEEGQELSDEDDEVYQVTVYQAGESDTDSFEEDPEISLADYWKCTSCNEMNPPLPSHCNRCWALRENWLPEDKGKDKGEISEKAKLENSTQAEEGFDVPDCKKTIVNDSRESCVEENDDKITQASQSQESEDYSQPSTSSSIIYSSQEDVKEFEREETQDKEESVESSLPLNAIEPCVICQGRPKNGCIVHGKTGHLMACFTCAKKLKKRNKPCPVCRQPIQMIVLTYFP
Beta apoptosis = blocks beta cell apoptosis; INS-1E cytokine-induced death, ATP luminescence, 48 h; percent of positive-control rescue, neutral wells zero; 0.8% of 300,000 active; protection from apoptosis, % (no concentration beside the values);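 active means Every replicate reaches about 75%, or at least half do and their mean reaches it too, limit read from the data; inconclusive means At least half of replicates reach the limit but their mean does not; inactive means Under half of replicates reach the limit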;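 further: 0% = cytokine-treated negative control wells and 100% = positive control rescue; higher means more ATP so stronger rescue from cytokine killing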
Mdm2 MdmX conf = confirmation of human Mdm2/MdmX interaction inhibitors | shares compounds with Mdm2 MdmX PPI | Mdm2-MdmX binding, luminescent assay | inhibition, % at 8 µM | 55% of 10,000 active | AID 489028; in the data active means inhibition above about 40%
Full FLuc ctr = inhibits full-length luciferase, flagging false Mdm2/MdmX hits; AID 504607; SaOS-2 full-length luciferase counterscreen, luminescence; 77% of 6,200 active; shares compounds with Mdm2 MdmX PPI; inhibition, % at 8 µM;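 active means mean inhibition at 8 µM reaching about 37%, which flags the compound as non-specific, limit read from the data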;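 further: p53-null SaOS-2 cells with luciferase driven by a doxycycline-inducible promoter; compound on cells about two nights before reading with doxycycline added after day one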
An asterisk follows results filed as active; u = inconclusive; x = no result given. This is a sample that favours compounds with a hit; in the whole collection about 5.7% have one here.

SMILES	CSC inhib	SKKanGAS inh	Calb FLC	T cruzi repl	Mdm2 MdmX PPI	Beta apoptosis	Mdm2 MdmX conf	Full FLuc ctr
C#CCOCCOCCOCCNc1nc(N2CCN(C(=O)CCCCCCCCCCNC(=O)[C@H](CO)n3cc(CCCSC)nn3)CC2)nc(N2CCN(C(=O)CCCCCCCCCCNC(=O)[C@H](CCCCN)n3cc(CCO)nn3)CC2)n1	-6.2	x	x	x	-10.2	2.0	x	x
COc1ccccc1Oc1cn[nH]c1-c1ccc(O)cc1O	9.1	-4.2	-6.9	-11.9	26.2	-2.2	x	x
O=[N+]([O-])c1ccc2nc(Cl)nc(-c3ccccc3)c2c1	-10.9	1.7	-1.9	-8.5	96.3*	2.7	66.0*	53.9*
Cc1cccn2c(=O)c3cc(C(=O)N4c5ccccc5CC4C)n(C)c3nc12 (stereo not given)	55.5	5.2	3.4	20.8	21.8	-2.1	x	x
COc1ccc2[nH]c(C)c(CCNC(=S)Nc3cccc(C)c3)c2c1	-6.6	6.4	-4.5	-12.1	46.0	x	x	x
Cc1ccc(-c2cc(C(=O)N/N=C/c3ccccc3O)n[nH]2)o1	78.7*	25.7	20.8	37.0	53.3*	44.0	52.9*	47.0*
Cc1ccccc1-c1nc(CN2CCC(C(=O)NCCCN3CCCC(C)C3)CC2)c(C)o1 (stereo not given)	3.4	-2.2	-1.5	30.1	95.7*	3.8	69.8*	43.5*
Cc1cc(C)c(S(=O)(=O)c2ccccc2)c(OC(=O)c2c(Cl)cc(Cl)cc2Cl)n1	-4.5	4.2	7.1	9.0	52.3*	-4.6	21.0	x
COc1ccc2c(c1)O[C@@]1(CCCC[C@@H]1C)CC2=O	16.3	-6.3	-0.1	26.9	0.9	-1.6	x	x
O=C(Cc1ccccc1)N/N=C/c1cc(Br)cc(Cl)c1O	20.3	97.3*	114.4*	54.0	58.6*	x	68.4*	29.2
Cc1cc(C(=O)N/N=C/C(Cl)=C/c2ccccc2)c(C)o1	18.3	6.4	-10.3	16.0	-8.6	6.1	x	x
CCOC(=O)c1sc2nc(C)nc(NCCc3ccccn3)c2c1C	2.1	-5.9	14.4	7.6	-3.9	5.8	x	x
NCCCC[C@@H](C(=O)NCCCCCCCCCCC(=O)N1CCNCC1)n1cc(CCCC(=O)O)nn1	-3.5	1.3	16.0	-7.4	2.8	-3.6	x	x
Cc1ccc(-c2nc3ncccc3o2)cc1NC(=O)CC(C)C	-3.8	5.1	4.7	0.5	-4.8	7.3	x	x
CCOc1ccc(-n2c(C)c(C(=O)O)c3cc(OC)ccc32)cc1	13.2	5.9	0.6	-2.1	9.4	x	x	x
CN(C(=O)CSc1ncnc2sc3c(c12)CCCC3)C1CCS(=O)(=O)C1 (stereo not given)	-20.3	x	x	x	-6.1	-2.3	x	x
O=C(Nc1cccc(S(=O)(=O)NCc2ccco2)c1)c1cc(-c2ccccc2)nc2ccccc12	38.7	36.1	-10.9	21.1	52.3*	-1.9	24.6	x
COc1ccc(NC(=O)COC(=O)c2ccc(OCc3ccccc3Cl)c(OC)c2)c(OC)c1	16.1	-1.5	0.2	-7.9	61.2*	-3.2	15.6	x
O=C(CCl)Nc1cc2[nH]c(=O)[nH]c2cc1Br	20.2	-2.6	-5.1	-35.5	93.8*	-2.0	74.0*	60.1*
C/C(=N\O)c1sc(-c2ccccc2)nc1C	x	3.6	-4.5	2.4	x	x	x	x
CC(C)(C)C(=O)Nc1ccccc1C(=O)NCc1cccnc1	-13.7	-0.8	-1.9	14.4	-7.2	-2.6	x	x
Cc1ccc(-c2[nH]ncc2/C=N/n2c(COc3ccccc3)nc3ccccc3c2=O)cc1	21.3	34.1	2.2	31.3	82.4*	41.4	45.6*	55.9*
CC(C)C[C@@H](CO)N(Cc1ccccc1)S(=O)(=O)N(Cc1ccccc1)[C@H](CO)CC(C)C	124.9*	x	x	x	81.3*	30.7	18.8	x
CN1CCC(N(C)C(=O)/C=C/c2cn(-c3ccccc3)nc2-c2cccs2)CC1	42.4	-1.7	33.4	u	76.3*	5.1	34.8	67.0*
Brc1nc(-c2ccccc2)nc(-c2ccccc2)c1Br	50.6	3.1	-0.5	-13.2	79.0*	-5.3	17.5	x
SMILES	CSC inhib	SKKanGAS inh	Calb FLC	T cruzi repl	Mdm2 MdmX PPI	Beta apoptosis	Mdm2 MdmX conf	Full FLuc ctr
CC(=O)c1c(C)[nH]c(C(=O)OCC(=O)Nc2cc(C(F)(F)F)ccc2N2CCOCC2)c1C	-4.7	7.6	-11.1	0.2	51.1*	7.1	31.8	x
CC(C)(C)c1ccc(C(=O)Nc2ccc(CN3CCS(=O)(=O)CC3)cc2)cc1	6.2	1.0	8.5	-5.5	-0.2	2.0	x	x
CSc1nc2c(cnn2-c2ccc(C)c(C)c2)c(=O)[nH]1	-1.9	5.4	-9.1	-1.4	53.1*	x	5.2	x
O=C(Nc1ccccc1)c1ccc(-c2ccc([N+](=O)[O-])cc2)o1	x	-9.8	-15.8	0.5	-2.1	-0.5	x	x
O=C(NNc1c2ccccc2nc2ccccc12)C(O)c1ccccc1 (stereo not given)	-8.0	10.6	-7.1	2.9	78.5*	7.0	81.8*	34.4
COc1cc(/C=N/N=C(N)N)ccc1OCc1ccc(Cl)cc1	49.7	11.2	-2.5	87.0*	100.5*	98.1*	49.9*	127.3*
Nc1c(Cl)nc(-c2ccccc2)nc1Cl	2.9	-5.1	-25.5	-10.2	12.0	-1.8	x	x
CCCN1CCC(NCc2cn(C)nc2-c2ccc(Oc3ccccc3)cc2)CC1	6.2	-11.3	0.2	17.8	64.7*	4.2	64.8*	56.5*
CC(=O)Nc1cccc(C(=O)/C=C/c2ccc(N(C)C)cc2)c1	6.4	-3.9	1.5	2.5	-18.9	10.3	x	x
O=C(N/N=C/c1cc(Br)cc(Br)c1O)c1cccc(N2CCCC2=O)c1	10.9	87.7*	u	61.5*	57.7*	2.0	50.3*	26.3
CCc1ccc(NC(=O)CSc2nnnn2-c2cccnc2)cc1	26.6	13.3	25.2	-18.5	-9.0	1.0	x	x
CCOc1ccc(-n2c(C)c(C(C)=O)c3cc(OC(C)=O)ccc32)cc1	-2.6	8.5	8.2	6.6	75.7*	-3.9	80.4*	52.6*
COc1cccc(N2CCN(c3ncnc4c3cnn4-c3ccc(C)cc3C)CC2)c1	42.0	19.7	11.6	26.4	89.5*	48.8	100.2*	28.0
COc1ccc(-c2csc(NC(C)c3nc4cc(Cl)c(Cl)cc4n3CCCO)n2)cc1 (stereo not given)	-5.6	34.3	0.1	33.2	59.2*	31.8	30.1	x
C/C(=N\NC(N)=S)C1=CCC2C3CC[C@H]4CC(O)CC[C@]4(C)C3CC[C@]12C (stereo not given in full)	x	19.3	-7.3	60.5*	75.0*	x	15.2	x
COc1ccc(/C=C2\N=C(SC)N(c3ccccc3OC)C2=O)cc1	71.3	-12.1	2.8	10.7	98.4*	20.9	94.5*	47.2*
CCN(CC)CCNC(=O)c1cc2c(=O)n(CC)c3ccccc3c2s1	-12.0	-1.9	-4.6	5.8	46.5	1.0	x	x
